# Lipid droplet – inhibitors of hepatocyte lipid droplet formation, primary screen, imaging, high-throughput imaging, BODIPY stain | inhibition, % at 6.5 µM | actives 0.4% (n = 240,000) | AML12 mouse hepatocytes, oleate lipid droplets;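 active = lipid droplet intensity inhibited by at least 50%, with more than 500 cells counted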
#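 Material – AML12 mouse liver cells · Also added – oleate loading, 100 µM · Compound dosing – 6.5 µM single-point dosing · Times – overnight treatment with compound plus oleate · Measured by – fluorescence imaging, 20x objective, two fields per well · Read-out – percent inhibition of filter-corrected integrated lipid droplet intensity per well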
# HTR5A inv ctr – HTR5A inverse agonists in luminescence cell assay, primary screen, counter-screen for OPRM1-OPRD1 heterodimer inverse agonist project, full-deck HTS; 5-hydroxytryptamine receptor 5A (Homo sapiens), P47898; HTR5A cell line, inverse agonism; inhibition, % at 9.3 µM; actives 0.083% (n = 340,000); AID 504634, 2011; in the data active = inhibition mostly above about 23%, no sharp cut-off; inactive = mostly below about 18%;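 note: 0% = cells with DMSO and 100% = no-cell wells with DMSO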
# Target sequence (P47898 whole entry, looked up): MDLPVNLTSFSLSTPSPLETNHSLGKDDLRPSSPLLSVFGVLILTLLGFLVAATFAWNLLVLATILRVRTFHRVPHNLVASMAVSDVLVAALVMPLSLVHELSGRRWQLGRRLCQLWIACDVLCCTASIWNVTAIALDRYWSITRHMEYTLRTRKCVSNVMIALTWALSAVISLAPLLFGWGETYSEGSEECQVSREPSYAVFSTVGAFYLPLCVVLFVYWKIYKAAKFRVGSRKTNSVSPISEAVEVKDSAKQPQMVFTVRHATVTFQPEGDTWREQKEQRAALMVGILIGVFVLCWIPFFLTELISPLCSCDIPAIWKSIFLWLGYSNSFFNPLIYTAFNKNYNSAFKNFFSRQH
# MOR-DOR ag – agonists of OPRM1-OPRD1 heterodimerization, primary screen, cell-based, luminescence | activation, % at 9.3 µM | actives 0.3% (n = 340,000) | AID 504326, 2011 | cells; in the data active = activation above about 18%;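 note: 0% = vehicle-treated cells and 100% = reference agonist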
# MOR-DOR inv ag – inverse agonists of MOR-DOR heterodimerization, primary screen, cell-based, luminescence | actives 0.21% (n = 340,000) | inhibition, % at 9.3 µM | Mu-type opioid receptor (Homo sapiens) + Delta-type opioid receptor (Homo sapiens), … | cell-based MOR-DOR heterodimer luminescence, inverse agonism | AID 504357, 2011; in the data active = inhibition above about 22%, passing the limit was not always enough;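 note: 0% = cells with DMSO and 100% = wells without cells with DMSO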
# HTR5A ag – HTR5A agonists in luminescence cell assay, primary screen, counter-screen for OPRM1-OPRD1 heterodimer agonist project, full-deck HTS; 5-hydroxytryptamine receptor 5A (Homo sapiens), P47898; cell-based; activation, % at 9.3 µM; actives 0.61% (n = 340,000); AID 504692, 2011; in the data active = activation mostly above about 9.5%, no sharp cut-off; inactive = mostly below about 7.6%;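 note: 0% = cells with vehicle only and 100% = reference agonist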
# * hit, by the source's call; ? = inconclusive; / = no result shown. Rows were chosen to be rich in hits. Some 1.4% of all compounds tested hit in one or more screens of this group.
SMILES,Lipid droplet,HTR5A inv ctr,MOR-DOR ag,MOR-DOR inv ag,HTR5A ag
CC(=O)NS(=O)(=O)c1ccc(NC(=O)COc2cccc3c2OC(C)(C)C3)cc1,/,-23.1,-2.7,17.5,3.0
COc1cc(OC)cc(C(=O)NCC(=O)N2CCN(S(=O)(=O)c3ccccc3F)CC2)c1,/,5.2,-4.8,18.5,0.7
CSc1cccc(NC(=O)CNC(=O)c2ccc3c(c2)OCO3)c1,/,23.7,-0.6,4.1,10.5*
O=C(CNC(=O)c1ccccc1F)OCc1nc2ccccc2s1,13.3,3.4,0.2,-1.3,-1.2
CCCn1nc(C(=O)NNC(=O)c2cccc(S(=O)(=O)NC(C)C)c2)c2ccccc2c1=O,4.7,-14.6,-2.8,16.0,4.0
Cc1ccc(NC(=O)C2CCN(S(=O)(=O)c3ccc(C(C)(C)C)cc3)CC2)cc1S(=O)(=O)N1CCOCC1,/,-3.0,1.8,-7.6,1.1
CCOc1cc(Cl)c(S(=O)(=O)NCCCn2ccnc2)cc1Cl,-0.2,-17.1,1.0,-4.8,4.6
CS(=O)(=O)c1ncc(Cl)c(C(=O)Nc2ccc3ccccc3c2)n1,7.7,18.4,-7.9,57.0*,-5.2
Cc1nnc(SCC(=O)N2CCN(c3ccccc3)CC2)n(N)c1=O,30.8,1.4,1.0,-5.3,-2.9
COc1cc2ncnc(NCc3cccc(F)c3F)c2cc1OC,/,-32.7,2.0,-9.3,9.2*
COc1ccc(NC(=O)N2CCCC(c3nc(-c4ccc(C(C)C)cc4)no3)C2)cc1 (stereo not given),/,-39.5,7.2,-38.0,12.2*
CNC[C@@H](CC1CCCCC1)NC[C@H](CC(C)C)NCCc1cccc(C(F)(F)F)c1,0.8,-13.7,24.5*,-139.5,12.6*
Cc1ccc(CNC(=O)C2CCN(S(=O)(=O)c3ccc4c(c3)CC(C)N4C(=O)C3CCC3)CC2)o1 (stereo not given),-1.3,-5.6,-2.1,11.2,11.2*
CCCNc1[nH]c(=O)n(C)c(=O)c1N=O,/,5.8,-0.4,2.0,9.6*
CCCn1c(=O)c(Br)cn(-c2ccccc2C)c1=O,12.5,3.7,-2.3,12.0,-1.8
FC(F)(F)c1cccc(Cc2noc(CN3CCC(c4ccncc4)CC3)n2)c1,-49.4,-3.2,4.2,-21.5,1.1
CC(C)(C)c1ccc(OCCC(=O)NNC(=O)c2ccncc2)cc1,/,-34.5,0.3,-1.4,6.2
CC1CCC2(CC1)NC(=O)N(CC(=O)NC(=O)Nc1ccc3c(c1)OCCO3)C2=O (stereo not given),-2.9,2.5,0.2,-1.1,-1.1
Fc1ccccc1N=C1NN=C(c2ccccc2)CS1,12.7,-52.1,-2.6,13.6,10.7*
CCNC(=O)C1CC(=O)N(Cc2ccc3c(c2)OCO3)C(=Nc2ccc(OCC)cc2)S1 (stereo not given),-4.5,-6.4,-0.4,2.4,9.0*
C=C(C)C(=O)N1CCN(C(=O)C(=C)C)c2ccccc21,/,-17.7,0.2,-0.9,4.6
O=C(NCC(=O)N1CCN(S(=O)(=O)c2ccccc2F)CC1)c1ccc2c(c1)OCO2,/,-31.4,-2.2,11.7,11.6*
COc1cccc(C(=O)NCC2CCCO2)c1 (stereo not given),9.3,/,/,/,/
CCOC(=O)C1=C(C)NC(=O)NC1/C=C/c1ccccc1OC (stereo not given),2.8,-3.8,-0.3,1.6,1.5
COC(=O)c1cn(NC(=O)c2cccc(N(C)C)c2)c(=O)c2ccccc12,/,-5.4,0.6,-3.5,9.2*
SMILES,Lipid droplet,HTR5A inv ctr,MOR-DOR ag,MOR-DOR inv ag,HTR5A ag
S=C(Nc1ccccc1Cl)NC1CCN(Cc2ccccc2)CC1,-3.4,-21.7,1.6,-10.5,1.4
O=C(CCN1C(=O)/C(=C/c2ccccc2)SC1=S)NCCc1ccc(O)cc1,-7.8,-55.5,11.5,-60.7,13.7*
CCN(CC)c1ccc(C(=O)OCC(=O)Nc2cc(C)on2)cc1,/,8.4,-1.3,5.2,-3.3
COc1ccc2c(c1)CC/C2=N\OC(=O)c1cccc(C)c1,9.3,-1.1,6.9,-33.4,13.8*
COc1ccc(N(C(=O)CCl)C(C(=O)NCCc2ccccc2)c2cccs2)cc1 (stereo not given),32.8,-65.7,68.1*,-360.4,54.6*
CC1(C)CC(NC(=O)c2cccc(S(=O)(=O)Nc3cccc(Cl)c3)c2)CC(C)(C)N1,/,-12.4,-2.1,8.3,-0.5
CCCNC(=O)Cn1cccc1C(=O)c1ccccc1,/,-25.5,3.3,-18.7,5.2
COc1ccc(-c2csc(NC(=O)c3ccc(S(=O)(=O)N4CCc5ccccc5C4)cc3)n2)c(OC)c1,-4.0,6.7,1.2,-7.5,-2.5
CN1C(C(=O)NCCc2cccs2)CC2Cn3c(nc4cc5ccccc5cc43)C21 (stereo not given),-0.1,15.8,-0.9,5.0,-6.2
CC(C)c1ccc(C2C3=C(COC3=O)Nc3cc4c(cc32)OCO4)cc1 (stereo not given),?,-45.0,10.7,-50.6,17.5*
O/C(=C\c1nc2ccccc2nc1/C=C(\O)c1ccccc1)c1ccccc1,1.3,4.1,-13.8,71.4*,-8.7
CCOc1cc(N2CCOCC2)c(OCC)cc1NS(=O)(=O)c1cc(NC(C)=O)ccc1OC,-17.0,-29.9,4.8,-39.2,-1.8
C#CC(C)OC(=O)Nc1cnccc1C(F)(F)F (stereo not given),-4.9,3.4,-3.1,15.3,7.6
Cc1ccc(C2=NN(CC(=O)NCCN(CC(C)C)CC(C)C)C(=O)CC2)cc1,-1.6,-1.7,-1.2,5.2,0.5
O=[N+]([O-])c1ccc(Sc2ccccn2)nc1,-10.9,20.9,-1.2,5.8,5.4
Cc1cc(C(=O)NC2CCCc3c2cnn3-c2cccc(C)c2C)no1 (stereo not given),-2.5,-7.4,1.5,-8.4,-4.3
Cc1ccc(CNC(=S)Nc2ccc(NS(=O)(=O)c3ccc(C)cc3)cc2)cc1,-56.8,11.2,4.1,-21.4,11.5*
CC(C)c1ccc(S(=O)(=O)/N=C2/C=C(Sc3ncn[nH]3)C(=O)c3ccccc32)cc1,-26.2,18.6,24.6*,-127.4,2.7
CCn1nc(CC(C)C)cc1C(=O)N1CCCC(Nc2ccc(OC)cc2)C1 (stereo not given),2.9,-5.9,-2.4,12.3,0.7
COc1ccc(NC(=O)Nc2cccc(C(F)(F)F)c2)cn1,6.8,-35.0,4.8,-24.0,12.9*
O=C(CN1CCCC1)Nc1c(C(=O)C2CC2)oc2ccccc12,-10.9,-20.8,2.0,-9.9,-4.1
C=CCNC(=S)N/N=C(\C)c1ccccn1,-177.1,12.9,-7.2,34.6*,-5.4
O=C(CN1CC(c2ccccc2)CC1=O)Nc1ccc2c(c1)OCO2 (stereo not given),18.6,-35.8,0.0,0.2,13.6*
Cc1ccc(CNC(=O)/C=C/c2c(Cl)cccc2Cl)cc1,19.7,-5.2,0.3,-1.8,1.5
COc1cc(NS(=O)(=O)c2ccc(C)cc2)c2ncccc2c1,-55.1,18.2,-8.7,47.3*,-3.4
CCCn1c(N)c(C(=O)CSc2nc(C)nc3sc(C)c(C)c23)c(=O)[nH]c1=O,/,-22.3,-5.6,27.4,3.2
Cc1cc(OC(C)C(=O)NCC2CCCO2)cc(C)c1Cl (stereo not given),-12.2,-11.3,-3.3,17.0,10.7*

# Source: PubChem (several laboratories)
